We go through ten molecules from PubChem BioAssay AID573 (SRMLSC, 2007).

The campaign covered roughly 65,000 compounds. About 1,400 (2.2%) were called active. The entries come from a sample that favours actives as a whole. Values without a mark were called inactive.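 Rule for the calls: active = growth inhibition at or above a cutoff equal to the mean over every tested compound plus 3 SD (cut at about 60% in these data); inactive = the rest.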

This assay is described as follows: E. coli ΔtolC antibacterial growth inhibition – strain BW25113 ΔtolC::kan, 384-well, primary screen (AID 573).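 Note: growth measured after 20 h incubation at 37 °C.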 The settings on record: E. coli BW25113 tolC mutant growth, OD615; hits give high values; concentration not given here. Put shortly: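 Test system – E. coli BW25113 ΔtolC::kan, tolC deletion mutant strain · Detection – OD at 615 nm · Buffer or medium – LB with kanamycin 50 µg/mL · Times – 20 h compound exposure of bacteria at 37 °C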
On to `CCOC(=O)c1c(-c2ccccc2)oc2ccc(OC(=O)N(C)C)cc12`, for which the growth inhibition is 96.5% (active). With `c1cncc(CNC2=NCCC2)c1`, the growth inhibition is -5.19%. As for `C/C(CCc1c[nH]c2ccccc12)=N\O`, the figure is -11.1%. As to `C=Cn1ccnc1P(=S)(c1cc(N(CC)CC)ns1)c1nccn1C=C`, the growth inhibition was 8.14%. As for `CCC(=NCCCO)c1c(O)n(-c2ccc(OC)cc2)c(=O)[nH]c1=O`, the figure is -12.6%; as for `CCCC(C)n1[nH]c(=O)c2c1NC(=O)CSC2c1ccc(OC)c(OC)c1` (stereo not given), -7.28%; as for `Cn1c(C(=O)N2CCC(C(=O)N3CCC4(CC3)OCCO4)CC2)cc2sccc21`, 3.04%. Turning to `CCC(=NCc1ccco1)c1c(O)n(Cc2ccccc2)c(=O)[nH]c1=O`, the growth inhibition was 7.19%.

On to `CCCCCCN=C(CC)c1c(O)n(CCCC)c(=O)[nH]c1=O`, for which the growth inhibition was 90.2% (active). On to `CCN1c2nc3c(C)cccn3c(=O)c2CC2(C(=O)N(C)C(=O)N(C)C2=O)C1C` (stereo not given), for which the growth inhibition was -0.7%.
